Results reported in article PMC3819908 (Journal of molecular biology, 2011).
Where a name gives a salt, the structure may show the parent alone.

Key:
β1AR-m23 = β1AR-m23 (Meleagris gallopavo, UniProt P07700, A282L/C116L/F327A/F338M/M90V/R68S/Y227A); assay: Saturation binding of ^3H-DHA to DDM-solubilised receptor; parameters: species or system turkey; conditions: read-out: KD for ^3H-DHA, E. coli membranes, solubilised in DDM, n = 4
In short: (§1)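 Receptor expressed in E. coli XL1 by auto-induction (37°C 6 h, then 25°C overnight). French-press membranes were solubilised for 1 h on ice in 20 mM Tris pH 8, 0.4 M NaCl, 1% detergent. Binding ran in 20 mM Tris pH 8, 0.4 M NaCl, 0.1% DDM with 1.25-160 nM 3H-DHA. KD came from nonlinear regression; 2-4 experiments in duplicate.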

β1AR-JM3 [1] = target: T1, β1AR-JM3 (Meleagris gallopavo, UniProt P07700, A282L/C116L/D200E/D322K/F327A/F338M/I129V/M90V/R68S/Y227A/Y343L); assay: as above; parameters: species or system turkey; conditions: read-out: KD for ^3H-DHA, E. coli membranes, solubilised in DDM, n = 4
In short: as §1

β1AR-JM3 [2] = target: T1, β1AR-JM3; assay: Competition binding, displacement of ^3H-DHA; parameters: species or system turkey; conditions: competition with ^3H-DHA
[3] = Thermostability assay of detergent-solubilised receptors expressed in E. coli; type: physicochemical, turkey; conditions: for increase in thermostability (apparent Tm) relative to β1AR-m23: solubilised in NG
[4] = Thermostability assay of cysteine mutants expressed in HEK293T cells; type: physicochemical, turkey; conditions: Cys mutants, solubilised in NG
In short: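 Transiently transfected HEK293T cells were harvested after 48 h, held 1 h on ice in 75 mM Tris pH 8, 12.5 mM MgCl2, 2 mM EDTA, then detergent-solubilised at 4°C. Samples were diluted in 20 mM Tris pH 8, 0.4 M NaCl and heated 30 min at a range of temperatures without ligand. 3H-DHA (80 nM final) was added for 1 h at 4°C; gel-filtration separation gave apparent Tm.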

[5] = in dodecylmaltoside (DDM); cited from earlier work

T1 sequence (P07700 34-424 R68S/M90V/C116L/I129V/D200E/Y227A/A282L/D322K/F327A/F338M/Y343L): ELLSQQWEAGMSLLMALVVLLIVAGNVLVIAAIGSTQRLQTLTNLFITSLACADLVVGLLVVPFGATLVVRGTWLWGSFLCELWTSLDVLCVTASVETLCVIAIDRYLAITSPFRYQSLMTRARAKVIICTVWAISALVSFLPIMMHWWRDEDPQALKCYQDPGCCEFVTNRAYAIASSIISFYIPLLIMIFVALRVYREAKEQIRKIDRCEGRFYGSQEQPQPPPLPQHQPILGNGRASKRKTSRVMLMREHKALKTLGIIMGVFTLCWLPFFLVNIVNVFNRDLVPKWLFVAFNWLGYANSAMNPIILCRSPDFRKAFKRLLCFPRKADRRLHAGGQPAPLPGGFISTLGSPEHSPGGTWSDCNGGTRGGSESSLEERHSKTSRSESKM
β1AR-m23, sequence (P07700 34-424 R68S/M90V/C116L/Y227A/A282L/F327A/F338M): as the sequence (P07700 34-424 R68S/M90V/C116L/I129V/D200E/Y227A/A282L/D322K/F327A/F338M/Y343L) above, with V96I, E167D, K289D, L310Y counted along it

Molecule: 1-[4,6-propyl-^3H]dihydroalprenolol [^3H-DHA]
- Kd (β1AR-m23): 5.5 ± 1.1 nM
- Kd (β1AR-JM3 [1]): 10.6 ± 1.6 nM

Molecule: NC[C@H](O)c1ccc(O)c(O)c1 [noradrenaline, L-(-)-norepinephrine bitartrate salt monohydrate]
- fold weaker binding to β1AR-JM3 compared to wild-type β1AR (β1AR-JM3 [2]): 4960 fold

Molecule: D322K: β1AR-m23 salt bridge mutant D322K
- increase in thermostability (apparent Tm) relative to β1AR-m23 [3]: 5 °C

Molecule: M44C: single cysteine mutant of β1AR-m23
- destabilisation (decrease in thermostability) relative to β1AR-m23 [4]: 4 °C

Molecule: V103C: single cysteine mutant of β1AR-m23
- destabilisation (decrease in thermostability) relative to β1AR-m23 [4]: 7 °C

Molecule: Y343L: most stabilising single mutation of β1AR-m23 from the leucine scan
- increase in thermostability (apparent Tm) relative to β1AR-m23 [3]: 5 °C

Molecule: wild-type receptor: residues 34-424 of the turkey β1AR
- decrease in stability on addition of Zn^2+ ([3]; 1 mM ZnCl2): up to 7 °C

Molecule: β1AR-m23: residues 34-424 of turkey β1-adrenoceptor with R68S, M90V, Y227A, A282L, F327A, F338M and C116L
- increase of the apparent Tm relative to wild type [5]: 21 °C
- apparent Tm ([3]; 0.8% NG, identical conditions): 23.4 ± 0.8 °C
